# Screens (PubChem)
# The list is not random: actives were taken first. Their share in the collection is about 1.8%.
# PABP polyA inh = PABP poly(A) RNA binding inhibitors, primary screen, biochemical, fluorescence polarization, uHTS; calls only at 35 µM; AID 2014, 2009; 290,000 compounds, 1% hits; Polyadenylate-binding protein 1 (Homo sapiens), P11940;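 further: calls also rest on retests at 20 µM and on dose response follow-up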
# eIF4E-4G inh = eIF4E–eIF4G protein interaction inhibitors, primary screen, biochemical, uHTS, TR-FRET, eIF4GI fragment; Eukaryotic translation initiation factor 4E (Mus musculus) + Eukaryotic translation …; TR-FRET eIF4E-eIF4GI(517-606) binding, 2 h; inhibition, % at 21.7 µM; 220,000 compounds, 0.37% hits; AID 782, 2007;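 active means inhibition above about 30%, limit read from the data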;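 further: 0% = full FRET control wells and 100% = background wells lacking eIF4GI fragment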
# eIF4H inh = human eIF4H binding inhibitors, primary screen, translation initiation inhibitor project, biochemical, uHTS, fluorescence polarization; Eukaryotic translation initiation factor 4H (Homo sapiens), Q15056; eIF4H fluorescence polarization binding assay; inhibition, % at 35 µM; 290,000 compounds, 0.94% hits;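 further: calls also rest on retests at 20 µM and on dose response follow-up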
# MLLE-PAM2 inh = inhibitors of PABP1 MLLE–PAM2 peptide binding, primary screen, biochemical, fluorescence polarization, FITC-PAM2, GST-MLLE | Polyadenylate-binding protein 1 (Homo sapiens), P11940 | inhibition, % at 20 µM | 360,000 compounds, 0.36% hits; in the data active means inhibition above about 35%, passing the limit was not always enough;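 further: plate controls were DMSO wells with GST-MLLE for no effect and wells lacking GST-MLLE protein for full effect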
# SUMO HTRF inh = inhibitors of in vitro SUMOylation cascade, primary screen, biochemical, HTRF, uHTS | HTRF SUMOylation assay, SAE1/SAE2 + UBC9 | inhibition, % at 35 µM | AID 2006, 2009 | SUMO-conjugating enzyme UBC9 (Homo sapiens), P63279 | 290,000 compounds, 0.36% hits; in the data active means inhibition above about 50%, passing the limit was not always enough; inconclusive means no clear call, values can overlap the other calls
# Target sequence (P63279 whole entry, looked up): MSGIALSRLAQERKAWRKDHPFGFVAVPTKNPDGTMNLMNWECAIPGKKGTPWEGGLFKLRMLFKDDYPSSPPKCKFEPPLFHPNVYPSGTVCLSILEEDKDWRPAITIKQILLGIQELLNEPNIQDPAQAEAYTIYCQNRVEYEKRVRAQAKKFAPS
# core dimer inh = inhibitors of HCV core protein dimerization, primary screen, biochemical, TR-FRET, high-throughput | TR-FRET GST/Flag-core106 dimerization, 1536-well | inhibition, % at 5 µM | 300,000 compounds, 0.33% hits;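 active means inhibition above the mean of all tested compounds plus 3 SD, set per screening campaign, cut at about 45% in these data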
#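 test system = GST/Flag-tagged HCV core106 proteins | probe or stimulus = Eu donor and XL665 acceptor anti-tag antibodies | times = compound-protein-antibody incubation 4 h at 22.5 °C | signal = TR-FRET, excitation 340 nm, emission 617 and 671 nm | measure = percent inhibition of core106 dimerization signal | controls = wells lacking GST-core106 and wells with excess unlabelled core106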
# Starred values were filed as active, the others as inactive; i = inactive; ? = inconclusive; . = no result given; + = active, no number; [ ] = dose if it differs, or a comment. Unless noted, how the calls were made is not given here.
SMILES,PABP polyA inh,eIF4E-4G inh,eIF4H inh,MLLE-PAM2 inh,SUMO HTRF inh,core dimer inh
CC(C)CCN1CCN(Cc2ccc(Sc3nncn3C)o2)CC1CCO (stereo not drawn),i,0,-2,5,15,3
Cc1ccc(-c2ccc(C3C(C#N)=C(N)Oc4n[nH]c(C)c43)o2)cc1 (stereo not drawn),+,1,54*,-16,18,-1
Cc1cc2cc(CNC(=S)Nc3ccc(OC(F)(F)F)cc3)ccc2n1C,i,4,77,46*,-2,-71
O=C(O)C1CC(c2ccccc2F)=NO1 (stereo not drawn),i,48*,-2,15,-1,-4
Cc1sc(NC(=O)C2=COCCO2)nc1-c1ccc(Cl)cc1,.,.,.,-8,.,-5
CC1CCN(Cc2c(C(=O)N/N=C/c3ccccc3O)nnn2-c2nonc2N)CC1,i,.,10,-3,54*,21
NC(=NC(=O)c1ccccc1)N1CCN(C(c2ccccc2)c2ccccc2)CC1,i,-5,-13,-1,-20,4
O=C(OCc1cc(=O)n2c(n1)sc1ccccc12)c1cccc(O)c1,i,10,81,-16,22,51*
COC(=O)Cc1ccc(NC(=S)NNC(=O)C2CC2)cc1,i,-3,7,-28,-4,1
NC(=O)c1ccsc1NC(=O)CSc1nc2ccccc2c(=O)n1CCCO,i,-13,1,51*,6,-8
CC(C)Oc1ccc(C(=O)NN2C(=O)NC3(CCCCC3)C2=O)cc1,.,.,.,-2,.,.
N#Cc1cc2c([nH]c1=S)CCCCCC2,i,3,-5,38*,26,9
CC(NC(=O)c1ccccc1Cl)C(=O)N1CCN(Cc2ccc3c(c2)OCO3)CC1 (stereo not drawn),.,.,.,-2,.,.
O=C(NC(=S)Nc1cccc(Cl)c1N1CCCCC1)c1cccs1,i,8,7,29,-20,3
COC(=O)c1ccccc1NC(=O)COC(=O)c1ccc(C)c(NC(=O)c2ccco2)c1,i,86*[fluorescence artefact?],-4,-10,37,-3
Cc1ccc2[nH]c(C)c(CCNC(=O)c3c(N)no[n+]3[O-])c2c1,i,-1,-6,10,4,-4
CC1Cc2ccccc2N1C(=S)NC(=O)c1ccco1 (stereo not drawn),+,1,2.5*,5,0,4
CCCCCCNC(=O)N[C@@H](C(=O)NCCC[C@H]1CN2C(=NC[C@@H]2Cc2ccccc2)N1CCc1cccc(OC)c1)C(C)C,i,41*,-10,.,-7,-25
Cc1nc2ccccc2cc1C(=O)N/N=C/c1ccco1,i,15,87*,-4,-3,-7
Nc1nc(SCC(=O)Nc2ncc(C(F)(F)F)cc2Cl)n[nH]1,i,-3,-8,1,12,0
Fc1ccc(C2Nc3cccc4cccc(c34)N2)cc1,+,.,53*,5,-12,-2
COc1ccccc1NC(=O)C1Cc2ccccc2CN1C(=O)c1ccco1 (stereo not drawn),i,.,7,-1,0,21
CCc1sc(C(=O)N2CCc3cc(OC)c(OC)cc3C2CC(=O)O)cc1C (stereo not drawn),.,.,.,-1,.,.
CCCNC(=O)COC(=O)c1cc(-c2ccc(OC)cc2)nc2ccccc12,+,4,0,1,29,3
CN(C)c1ccc(CNS(=O)(=O)c2ccc3c(c2)C(C)(C)C(=O)N3C)cc1,i,.,-2,-15,12,0
SMILES,PABP polyA inh,eIF4E-4G inh,eIF4H inh,MLLE-PAM2 inh,SUMO HTRF inh,core dimer inh
CCn1c(C)[n+](CCOC(C)=O)c2cc(Cl)c(Cl)cc21,+,3,0,-128,8,2
COc1ccc(OC)c(S(=O)(=O)N2CCN(c3ccccn3)CC2)c1,i,9,11,3,3,-6
CCSc1nc2sc3c(c2c(=O)n1CC)CCC3,i,.,13,3,4,.
CN1CCN(CC(=O)Nc2sc3c(c2C(=O)Nc2ccccc2)CCCC3)CC1,+,.,4,-106,1,-18
CC1(C)CC(=O)C/C(=N\NC(=O)Cc2ccccc2)C1,+,-6,+,-4,3,-7
O=c1cc(CN2CCc3ccccc32)nc2sccn12,i,-19,19,1,2,86*
COC(=O)COc1ccc(S(=O)(=O)Nc2ccc3c(c2)OCO3)cc1,i,55*[fluorescence artefact?],5,9,-8,7
c1ccc(Cn2c(SCc3nc4ccccc4s3)nnc2-c2ccco2)cc1,i,4,63,-76,18,50*
CCN(CC(=O)NC1CCS(=O)(=O)C1)S(=O)(=O)c1ccc(Cl)c(C(F)(F)F)c1 (stereo not drawn),.,.,.,-2,.,.
CCc1ccc(-n2cccc2/C=C2/C(=N)N3C(=NC2=O)SN=C3S(C)(=O)=O)cc1,i,21,28,-53,50,49*
CS(=O)(=O)C1=NSC2=NC(=O)/C(=C\c3cccn3-c3ccccc3Cl)C(=N)N21,i,16,30,-54,38,40
O=CC(O)C1OC(=O)C(O)C1O (stereo not drawn),.,.,.,-5,.,.
Cc1cccc(NC(=O)Cn2c(O)c(N=NC(=O)c3ccccc3O)c3ccccc32)c1,i,16,26,6,54*,6
CC(=O)[C@@H]1[C@@H]2C(=O)N(c3ccc(F)c(Cl)c3)C(=O)[C@@H]2C2c3ccccc3C=CN21 (stereo partly drawn),i,4,59,.,35,32
CC(=O)Nc1sc2c(c1C#N)CC(C)(C)NC2(C)C,i,3,-5,6,-8,0
O=C(COC(=O)c1cccs1)NCc1ccco1,i,.,28,-10,0,6
CN(C)c1nc(-c2cn(CCC#N)c3ccccc23)cs1,i,.,18,49*,13,0
Cc1cc(C)n2nc(C(=O)NCc3ccccc3)cc2n1,i,30*,4,28,1,-1
N#CC(C#N)=Cc1cccn1-c1ccc(C(=O)O)cc1,i,5,87*,0,17,19
